Our source for the IC50, bioavailability and clearance values is ChEMBL document CHEMBL1137854, “Substituted piperazines as novel dipeptidyl peptidase IV inhibitors” (Bioorg Med Chem Lett, 2004).

Molecules are shown by their SMILES.

One data set concerns the target Dipeptidyl peptidase 4 (Homo sapiens, UniProt P27487). In words: Inhibitory concentration against Dipeptidylpeptidase IV.
Another data set deals with Dipeptidyl peptidase 2 (Homo sapiens, UniProt Q9UHL4). In words: Inhibitory concentration against quiescent cell proline peptidase.
Data set [1] in a line: Bioavailability in rat. Format: ADME, organism-based. As to conditions: in vivo. Put shortly:
(§1)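 Male Sprague-Dawley rats given compound intravenously at 1 mg/kg and orally at 2 mg/kg; plasma drug concentrations measured by LC/MS/MS.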

Data set [2] in a line: Clearance in rat. Format: ADME, organism-based. As to conditions: in vivo. Put shortly:
as §1

Dipeptidyl peptidase 4, sequence (P27487 whole entry): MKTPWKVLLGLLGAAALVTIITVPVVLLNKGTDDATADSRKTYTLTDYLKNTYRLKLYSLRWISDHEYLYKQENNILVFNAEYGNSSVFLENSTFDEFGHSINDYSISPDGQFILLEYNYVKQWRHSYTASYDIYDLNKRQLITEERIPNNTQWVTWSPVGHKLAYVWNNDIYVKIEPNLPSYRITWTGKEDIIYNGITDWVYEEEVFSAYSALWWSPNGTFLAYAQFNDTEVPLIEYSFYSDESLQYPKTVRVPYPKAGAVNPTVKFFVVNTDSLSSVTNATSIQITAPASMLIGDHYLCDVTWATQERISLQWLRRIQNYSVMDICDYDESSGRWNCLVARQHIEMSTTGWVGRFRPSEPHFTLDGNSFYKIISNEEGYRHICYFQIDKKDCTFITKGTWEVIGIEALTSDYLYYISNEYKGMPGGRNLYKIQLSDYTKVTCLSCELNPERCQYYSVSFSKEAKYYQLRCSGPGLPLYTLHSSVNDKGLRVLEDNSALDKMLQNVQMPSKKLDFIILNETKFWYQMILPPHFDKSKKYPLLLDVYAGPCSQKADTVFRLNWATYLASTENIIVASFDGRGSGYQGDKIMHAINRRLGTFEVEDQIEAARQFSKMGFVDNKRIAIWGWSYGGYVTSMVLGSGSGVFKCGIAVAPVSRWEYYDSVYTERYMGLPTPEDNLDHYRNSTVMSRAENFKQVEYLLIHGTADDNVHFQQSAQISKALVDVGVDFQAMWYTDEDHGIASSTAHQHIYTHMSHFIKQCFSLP

Turning to `N[C@@H](CC(=O)N1CCNC[C@H]1Cc1ccccc1)Cc1ccccc1F`, the figures for the IC50 on Dipeptidyl peptidase 4 and at Dipeptidyl peptidase 2 were 0.139 µM and above 100 µM, respectively.

As for `N[C@@H](CC(=O)N1CCNC[C@H]1c1ccc(F)cc1)Cc1ccccc1F`, the values for the IC50 against Dipeptidyl peptidase 4 and against Dipeptidyl peptidase 2 were 0.61 µM and 23 µM, respectively.

In data set [1], `CS(=O)(=O)Nc1cccc(NC(=O)CN2CCN(C(=O)C[C@H](N)Cc3ccccc3F)[C@H](Cc3ccccc3)C2)c1` displayed a bioavailability below 1%. Further, the clearance in data set [2] was found to be 7.8 L/h/kg.

On Dipeptidyl peptidase 2, `CS(=O)(=O)Nc1cccc(NC(=O)CN2CCN(C(=O)C[C@H](N)Cc3ccccc3)C(Cc3ccccc3)C2)c1` (some centres undefined) showed a half-inhibitory concentration (IC50) of 7.7 µM.

For the compound `CN1CCN(C(=O)C[C@H](N)Cc2ccccc2F)[C@H](Cc2ccccc2)C1`, the IC50 against Dipeptidyl peptidase 4 was 0.225 µM; against Dipeptidyl peptidase 2, above 100 µM.

With `N[C@@H](CC(=O)N1CCN(Cc2ccccc2)C[C@H]1Cc1ccccc1)Cc1ccccc1F`, the IC50 against Dipeptidyl peptidase 4 was 0.405 µM; against Dipeptidyl peptidase 2, 15 µM.

In the case of `N[C@@H](CC(=O)N1CCNCC1)Cc1ccccc1F`, the values for the IC50 on Dipeptidyl peptidase 4 and on Dipeptidyl peptidase 2 were 3.7 µM and above 100 µM, respectively.

Consider `CS(=O)(=O)Nc1cccc(NC(=O)CN2CCN(C(=O)C[C@@H](N)Cc3ccc(F)c(F)c3)C(Cc3ccccc3)C2)c1` (some centres undefined), for which the results for the half-maximal inhibitory concentration (IC50) against Dipeptidyl peptidase 4 and on Dipeptidyl peptidase 2 were 36 µM and 15 µM, respectively.

For `N[C@@H](CC(=O)N1CCNC[C@H]1Cc1cccnc1)Cc1ccccc1F`, the IC50 was 0.155 µM at Dipeptidyl peptidase 4 and above 100 µM on Dipeptidyl peptidase 2.

Consider `N[C@@H](CC(=O)N1CCNC[C@H]1Cc1ccc(F)cc1)Cc1ccccc1F`, for which the 50% inhibitory concentration (IC50) at Dipeptidyl peptidase 4 was 0.166 µM; against Dipeptidyl peptidase 2 it was above 100 µM.

With `NC(=O)CN1CCN(C(=O)C[C@H](N)Cc2ccccc2F)[C@H](Cc2ccccc2)C1`, the half-inhibitory concentration (IC50) against Dipeptidyl peptidase 4 turned out to be 0.114 µM; against Dipeptidyl peptidase 2, 66 µM.

As for `N[C@@H](CC(=O)N1CCNC[C@H]1Cc1cscn1)Cc1ccccc1F`, the IC50 at Dipeptidyl peptidase 4 is 0.143 µM; against Dipeptidyl peptidase 2 it was above 100 µM.

Turning to `N[C@@H](CC(=O)N1CCOC[C@H]1Cc1ccccc1)Cc1ccccc1F`, the IC50 against Dipeptidyl peptidase 4 is 0.108 µM; at Dipeptidyl peptidase 2, above 100 µM.

In the case of `N[C@@H](CC(=O)N1CCCC[C@H]1Cc1ccccc1)Cc1ccccc1F`, the concentration for half-maximal inhibition (IC50) against Dipeptidyl peptidase 4 was 1.04 µM; against Dipeptidyl peptidase 2, above 100 µM.

`CS(=O)(=O)Nc1cccc(NC(=O)CN2CCN(C(=O)C[C@H](N)Cc3ccc(F)c(F)c3)C(Cc3ccccc3)C2)c1` (some centres undefined): the IC50 on Dipeptidyl peptidase 4 came to 0.044 µM; against Dipeptidyl peptidase 2, 0.45 µM.

In the case of `C[C@@H]1CNCCN1C(=O)C[C@H](N)Cc1ccccc1F`, the 50% inhibitory concentration (IC50) against Dipeptidyl peptidase 4 is 1.6 µM; at Dipeptidyl peptidase 2, above 100 µM.

On to `CS(=O)(=O)Nc1cccc(NC(=O)CN2CCN(C(=O)C[C@H](N)Cc3ccc(F)c(F)c3)[C@@H](Cc3ccccc3)C2)c1`, for which the IC50 on Dipeptidyl peptidase 4 came out at 1.1 µM; against Dipeptidyl peptidase 2, 0.28 µM.

As for `CS(=O)(=O)Nc1cccc(NC(=O)CN2CCN(C(=O)C[C@H](N)Cc3ccc(F)c(F)c3)[C@H](Cc3ccccc3)C2)c1`, the IC50 against Dipeptidyl peptidase 4 was 0.03 µM; at Dipeptidyl peptidase 2 it was 0.64 µM.

Take `CC(C)[C@@H]1CNCCN1C(=O)C[C@H](N)Cc1ccccc1F`: the IC50 on Dipeptidyl peptidase 4 was 0.922 µM; against Dipeptidyl peptidase 2, 50 µM.

Compound `CS(=O)(=O)Nc1cccc(NC(=O)CN2CCN(C(=O)C[C@@H](N)Cc3ccccc3)C(Cc3ccccc3)C2)c1` (some centres undefined) had a concentration for half-maximal inhibition (IC50) on Dipeptidyl peptidase 2 of 19 µM.

Consider `N[C@@H](CC(=O)N1CCNC[C@H]1Cc1ccccc1)Cc1cc(F)ccc1F`, for which inhibition against Dipeptidyl peptidase 2 was half-maximal at 65 µM (IC50).

By IC50 is commonly meant the concentration needed to halve the response being measured. In general, bioavailability refers to dose-corrected exposure relative to a reference, in per cent. A word on the clearance: it is the volume of plasma or blood freed of the substance per unit of time. A lower clearance goes with a low capacity for elimination.
